# Most compounds without a hit are left out; they make up all but 4.6% or so of the library.
# OX1R antag-1: antagonists of human orexin 1 receptor (OX1R). Orexin/Hypocretin receptor type 1 (Homo sapiens), O43613. OX1R-expressing cells, FRET antagonist read-out. inhibition, % at 6.6 µM. actives 1.8% (n = 330,000). AID 485270, 2010; in the data active = inhibition mostly above about 38%, no sharp cut-off; inactive = mostly below about 40%
# CHO parental Ca: ATP-evoked calcium signal inhibitors, parental CHO, primary screen, counter-screen for OX1R antagonist project, cell-based, fluorescence, Fluo-8 calcium dye; inhibition, % at 5.6 µM; parental CHO-K1, ATP-induced calcium, Fluo-8 fluorescence; AID 463079, 2010; actives 0.63% (n = 330,000);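 active = inhibition above that plate's mean sample inhibition plus 3 SD, cut at about 26% in these data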
#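 test system = CHO parental line | reagent = ATP stimulus | measured by = intracellular calcium via Fluo-8 no-wash fluorescent dye | control set = ATP and no-ATP DMSO wells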
# TAAR1 agonist: human TAAR1 agonists, primary screen, Fluo-8 calcium fluorescence, CHO RD-HGA16 cells; vehicle wells 0%, saturating PEA agonist 100%; activation, % at 3 µM; actives 0.99% (n = 360,000); AID 624467, 2012;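 active = activation above the mean activation of all test compounds in the run plus 3 SD, cut at about 38% in these data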
# Target sequence (Q96RJ0 whole entry, looked up): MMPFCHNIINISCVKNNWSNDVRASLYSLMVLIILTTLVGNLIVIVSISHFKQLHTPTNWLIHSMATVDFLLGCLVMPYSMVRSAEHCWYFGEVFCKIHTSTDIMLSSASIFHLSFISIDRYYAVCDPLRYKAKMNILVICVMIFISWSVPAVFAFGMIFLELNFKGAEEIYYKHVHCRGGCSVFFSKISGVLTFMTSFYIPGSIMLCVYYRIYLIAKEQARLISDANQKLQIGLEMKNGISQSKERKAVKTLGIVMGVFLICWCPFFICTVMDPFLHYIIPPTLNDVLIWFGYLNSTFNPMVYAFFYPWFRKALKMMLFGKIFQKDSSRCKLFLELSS
#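 Repeats: no replicates (n 1) | Material: CHO-derived RD-HGA16 cells with stable Gα16 and human TAAR1 | Technique: Kinetic Fluo-8 calcium fluorescence | Schedule: 17-24 h seeding, 75 min 37 °C dye, 30 min RT | Evaluation: % activation from peak over basal fluorescence ratio, DMSO-to-PEA scaled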
# TAAR1 antag: human TAAR1 antagonists, primary screen, Fluo-8 calcium fluorescence, CHO RD-HGA16 cells; Trace amine-associated receptor 1 (Homo sapiens), Q96RJ0; antagonist; inhibition, % at 3 µM; actives 1.5% (n = 360,000); AID 624466, 2012;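 active = inhibition above a per-plate cutoff, the mean inhibition of test compounds on that plate plus 3 SD, cut at about 49% in these data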
#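 Material: CHO RD-HGA16 cells bearing hTAAR1; compound dosing: one-point dosing, 3 µM nominal final; schedule: dye loading 75 min at 37 °C, then 30 min room temperature; measured by: calcium fluorescence with Fluo-8; control set: vehicle and agonist controls; replication: n of 1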
# OX1R antag-2: OX1R (HCRTR1) antagonists, primary screen, fluorescence, CHO/OX1R cells, Fluo-8 calcium, orexin A; Orexin/Hypocretin receptor type 1 (Homo sapiens), O43613; Fluo-8 calcium fluorescence; inhibition, % at 5 µM; actives 0.43% (n = 330,000); AID 434989, 2010;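 active = inhibition above its plate's threshold, mean inhibition of all tested compounds on the plate plus 3 SD, cut at about 37% in these data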
# GPR7 antagonist: GPR7 receptor antagonists, primary screen, cell-based, fluorescence, single concentration; Neuropeptides B/W receptor type 1 (Homo sapiens), P48145; GPR7-expressing cells, fluorescence antagonist assay; inhibition, % at 4.4 µM; actives 1.1% (n = 290,000); in the data active = inhibition above about 16%, passing the limit was not always enough;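 note: cells stimulated with the agonist NPW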
# Numbers stand for hits; - = inactive; . = not tested or not shown.
SMILES,OX1R antag-1,CHO parental Ca,TAAR1 agonist,TAAR1 antag,OX1R antag-2,GPR7 antagonist
C[n+]1cc(C(=O)N2CCCCC2)ccc1/C=C/c1c[nH]c2ccccc12,69,-,-,-,-,-
COc1ccccc1NC(=O)c1c(Nc2ccccc2F)sc(C(=O)Nc2cccc(Cl)c2)c1N,-,42,-,-,-,-
O=C(CN1C(=O)C2C3C=CC(C3)C2C1=O)OCC(=O)c1ccc(Cl)cc1 (stereo unspecified),.,.,-,-,.,-
COc1cc(/C=N/N2C(=O)CSC2=S)cc(Br)c1O,.,.,62.3,-,.,-
Cc1cc(NC(=O)c2c(F)cccc2F)n(-c2nc3ccccc3[nH]2)n1,-,-,-,-,-,-
C[C@H](CO)N1C[C@H](C)[C@@H](CN(C)C(=O)Nc2ccccc2)Oc2c(NC(=O)Nc3ccccc3)cccc2C1=O,-,-,-,49.6,-,.
O=C(NC1=C(NC2CCS(=O)(=O)C2)C(=O)c2ccccc2C1=O)c1ccccc1 (stereo unspecified),72.9,-,-,-,-,-
Cc1cc(C)cc(NC(=O)CSc2nnc(Cc3cccn3C)n2-c2ccc(F)cc2)c1,-,-,-,-,-,-
O=C(CCN1CCN(Cc2ccccc2)CC1)Nc1ccc(OCc2ccccc2)cc1,-,36,-,-,-,-
Cc1cccc(-c2ocnc2C(=O)Nc2ccccc2NC(=O)c2ccccn2)c1,65.7,-,-,-,-,-
CC1CCCCN1CCNC(=O)C1CCCN(S(=O)(=O)c2cccc3nsnc23)C1 (stereo unspecified),45.6,-,-,-,-,-
COc1ccc(-c2cc(=O)n(CCC#N)[nH]2)cc1,-,-,-,-,-,-
CSc1ccc(C(=O)NCC(=O)O)cc1[N+](=O)[O-],52.7,-,-,-,-,-
C=CCn1c(C)cc(C(=O)CSc2nc3ccccc3c(=O)[nH]2)c1C,61.1,55.3,-,67.1,55.1,-
CCN1CCN(c2oc(COc3ccc(Cl)cc3)nc2C#N)CC1,-,-,-,-,-,-
CSc1nnc(N2C(=O)C(O)=C(C(=O)c3ccco3)C2c2cccc(Cl)c2)s1 (stereo unspecified),-,33.1,-,-,49.2,-
Cc1n[nH]c(=S)n1/N=C/c1ccc(-c2ccccc2[N+](=O)[O-])o1,68,-,-,-,-,-
O=C(N1CCOCC1)C1(c2ccc(Cl)cc2)CCCC1,-,-,-,-,-,-
CC(=O)c1ccc2cccc3c2c1N=CN3C,-,-,-,-,-,-
O=C(CSc1nnc(Cn2nnc3ccccc32)o1)N(Cc1ccc(Cl)cc1)c1ccccc1,75,66,-,-,53,-
Cc1cccc(NS(=O)(=O)c2ccc(NC(=O)CN(c3cc([N+](=O)[O-])ccc3C)S(C)(=O)=O)cc2)c1,-,-,-,-,-,66
O=C(CSc1ncc(-c2ccc(F)cc2)n1Cc1ccco1)Nc1ccc2c(c1)OCO2,-,38,-,-,-,29
CN(C)c1ccc(Sc2ccc3nc(N)nc(N)c3c2)cc1,.,.,44.2,-,.,.
Cc1ccc(-c2csc(NC(=O)CN3CCOCC3)n2)cc1C,-,-,.,.,-,-
CCN1CNC(=S)N(CCc2ccccc2)C1,-,-,-,-,-,-
CN(CCOc1ccc(-c2ccn(S(=O)(=O)c3ccc(Cl)cc3)n2)cc1)c1ccccn1,-,-,-,-,-,18.7
CN(C(=O)CSc1ncnc2ccccc12)C1CCCCC1,.,.,-,-,.,.
O=C(NC(=S)NCC1CCCO1)c1ccccc1F (stereo unspecified),-,-,-,-,-,-
O=C(NCC(=O)N(Cc1cccs1)C(C(=O)NC1CCCCC1)c1ccco1)c1ccco1 (stereo unspecified),-,-,-,51.6,-,-
COc1ccc(OC2C(=O)N(c3cc(C)ccc3C)C2c2ccc(OC)c(OC)c2)cc1 (stereo unspecified),-,-,-,-,-,-

# From PubChem BioAssay
